Assay results as given in ChEMBL document CHEMBL4219021, “Discovery of a Small-Molecule Degrader of Bromodomain and Extra-Terminal (BET) Proteins with Picomolar Cellular Potencies and Capable of Achieving Tumor Regression” (J Med Chem, 2018).
One block for each molecule: values may come before it. Calls of active or inactive are those of the source. The rule behind the calls is not given here.

Tests used:
[1] = target: T1, Protein cereblon/Bromodomain-containing protein 2/Cullin-4A (Homo sapiens) (UniProt P25440+Q96SW2+Q13619); assay: Induction of cereblon/cullin 4A-mediated BRD2 degradation in human RS4:11 cells at 3 to 30 nM after 3 hrs by Western blot method; type: cell-based
T1 sequence (P25440 whole entry, looked up): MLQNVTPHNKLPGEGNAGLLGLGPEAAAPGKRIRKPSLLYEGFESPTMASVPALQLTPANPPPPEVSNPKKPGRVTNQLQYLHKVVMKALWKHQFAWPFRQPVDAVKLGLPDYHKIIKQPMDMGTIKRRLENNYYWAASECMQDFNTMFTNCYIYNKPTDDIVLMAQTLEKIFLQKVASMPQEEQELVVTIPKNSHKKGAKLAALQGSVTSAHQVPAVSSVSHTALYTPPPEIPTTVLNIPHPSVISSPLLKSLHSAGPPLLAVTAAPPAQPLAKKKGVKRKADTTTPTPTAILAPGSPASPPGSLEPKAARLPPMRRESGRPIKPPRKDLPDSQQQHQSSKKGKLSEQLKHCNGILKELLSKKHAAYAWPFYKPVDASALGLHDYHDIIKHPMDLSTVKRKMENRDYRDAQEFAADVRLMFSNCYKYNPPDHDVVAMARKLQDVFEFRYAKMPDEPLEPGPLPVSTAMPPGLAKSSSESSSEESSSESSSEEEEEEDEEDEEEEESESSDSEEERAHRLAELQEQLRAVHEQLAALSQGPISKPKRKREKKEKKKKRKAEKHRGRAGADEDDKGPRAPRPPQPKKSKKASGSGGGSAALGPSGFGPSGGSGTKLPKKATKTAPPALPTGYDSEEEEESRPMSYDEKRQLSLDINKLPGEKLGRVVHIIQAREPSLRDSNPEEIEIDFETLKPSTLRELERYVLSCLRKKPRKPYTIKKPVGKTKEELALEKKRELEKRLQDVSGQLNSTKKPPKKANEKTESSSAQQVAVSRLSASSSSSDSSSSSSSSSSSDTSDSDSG
T1 sequence (Q13619 whole entry, looked up): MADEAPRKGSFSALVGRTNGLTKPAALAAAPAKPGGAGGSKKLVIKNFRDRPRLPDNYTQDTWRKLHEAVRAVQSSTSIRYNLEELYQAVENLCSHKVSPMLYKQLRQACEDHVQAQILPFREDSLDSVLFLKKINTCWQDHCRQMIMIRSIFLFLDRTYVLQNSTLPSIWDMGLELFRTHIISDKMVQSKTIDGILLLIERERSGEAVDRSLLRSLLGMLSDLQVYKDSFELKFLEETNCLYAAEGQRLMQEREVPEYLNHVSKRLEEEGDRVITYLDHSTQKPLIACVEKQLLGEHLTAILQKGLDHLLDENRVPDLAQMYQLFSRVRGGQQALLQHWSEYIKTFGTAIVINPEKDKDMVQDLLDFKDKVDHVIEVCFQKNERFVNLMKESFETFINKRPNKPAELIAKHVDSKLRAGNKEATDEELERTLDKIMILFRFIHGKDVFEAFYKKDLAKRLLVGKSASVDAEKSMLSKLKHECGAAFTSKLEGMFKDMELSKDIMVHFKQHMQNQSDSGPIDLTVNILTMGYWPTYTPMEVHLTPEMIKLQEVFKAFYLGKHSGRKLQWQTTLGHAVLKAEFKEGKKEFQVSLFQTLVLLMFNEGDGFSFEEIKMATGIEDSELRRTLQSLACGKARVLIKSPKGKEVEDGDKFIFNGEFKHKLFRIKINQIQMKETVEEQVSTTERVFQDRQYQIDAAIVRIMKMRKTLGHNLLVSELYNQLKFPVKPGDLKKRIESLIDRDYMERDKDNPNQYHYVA
T1 sequence (Q96SW2 whole entry, looked up): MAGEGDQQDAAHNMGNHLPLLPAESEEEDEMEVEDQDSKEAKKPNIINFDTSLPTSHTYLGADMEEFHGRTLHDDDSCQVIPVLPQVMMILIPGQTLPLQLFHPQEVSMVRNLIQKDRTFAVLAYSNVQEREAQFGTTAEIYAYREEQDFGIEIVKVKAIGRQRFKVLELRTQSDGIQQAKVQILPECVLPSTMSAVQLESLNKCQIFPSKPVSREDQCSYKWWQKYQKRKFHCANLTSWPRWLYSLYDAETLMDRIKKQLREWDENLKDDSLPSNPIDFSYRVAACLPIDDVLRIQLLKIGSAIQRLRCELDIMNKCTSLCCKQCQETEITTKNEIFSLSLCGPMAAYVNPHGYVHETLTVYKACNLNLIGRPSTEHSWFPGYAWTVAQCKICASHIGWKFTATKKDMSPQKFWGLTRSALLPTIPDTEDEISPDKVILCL
How it was run: (§1)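 RS4;11 cells (2 × 10⁶/well) treated for 3 h at the indicated concentrations. Lysed in RIPA with protease inhibitors and immunoblotted for BRD2, BRD3 and BRD4 with specific antibodies.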

[2] = target: T2, Protein cereblon/Bromodomain-containing protein 3/Cullin-4A (Homo sapiens) (UniProt Q15059+Q96SW2+Q13619); assay: Induction of cereblon/cullin 4A-mediated BRD3 degradation in human RS4:11 cells at 3 to 30 nM after 3 hrs by Western blot method; type: cell-based
T2 sequence (Q13619 whole entry, looked up): as the sequence (Q13619 whole entry, looked up) above
T2 sequence (Q15059 whole entry, looked up): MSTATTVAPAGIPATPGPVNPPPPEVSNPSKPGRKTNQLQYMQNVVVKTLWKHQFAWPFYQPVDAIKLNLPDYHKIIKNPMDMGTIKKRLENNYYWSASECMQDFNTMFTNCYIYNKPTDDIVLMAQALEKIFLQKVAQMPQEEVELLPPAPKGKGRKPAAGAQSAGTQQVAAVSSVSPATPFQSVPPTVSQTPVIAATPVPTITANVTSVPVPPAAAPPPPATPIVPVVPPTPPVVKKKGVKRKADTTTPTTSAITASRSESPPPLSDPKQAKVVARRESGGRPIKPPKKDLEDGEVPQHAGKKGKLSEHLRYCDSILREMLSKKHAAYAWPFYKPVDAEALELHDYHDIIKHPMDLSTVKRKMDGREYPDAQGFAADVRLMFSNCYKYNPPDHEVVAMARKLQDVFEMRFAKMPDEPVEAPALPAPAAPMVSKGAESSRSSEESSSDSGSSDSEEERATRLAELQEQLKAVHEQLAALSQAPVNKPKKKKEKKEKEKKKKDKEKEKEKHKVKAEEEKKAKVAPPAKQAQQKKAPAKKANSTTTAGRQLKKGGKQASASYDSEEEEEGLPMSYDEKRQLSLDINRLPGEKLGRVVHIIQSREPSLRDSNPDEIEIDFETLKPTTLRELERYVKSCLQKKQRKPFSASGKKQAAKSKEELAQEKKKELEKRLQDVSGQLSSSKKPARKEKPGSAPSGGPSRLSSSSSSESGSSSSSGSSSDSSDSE
T2 sequence (Q96SW2 whole entry, looked up): as the sequence (Q96SW2 whole entry, looked up) above
How it was run: (§2)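 Western blot of RS4;11 cells (2 × 10⁶ cells/well) in RPMI 1640 with 10% FBS, 37 °C, 5% CO₂, used within three months of thawing. Compound exposure was 3 h or 24 h at the indicated concentrations. Cells were lysed in RIPA with protease inhibitors, and BRD2, BRD3 and BRD4 were detected with specific antibodies, with GAPDH as loading control.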

[3] = test system: RS4-11; assay: Cytotoxicity against human RS4:11 cells assessed as cell growth inhibition after 4 days by WST-8 assay; type: functional, cell-based; details: RS4-11, 96 h
[4] = test system: MOLM-13; assay: Cytotoxicity against human MOLM13 cells assessed as cell growth inhibition after 4 days by WST-8 assay; type: functional, cell-based; details: MOLM-13, 96 h
[5] = target: T3, Bromodomain-containing protein 4 (Homo sapiens, UniProt O60885); assay: Inhibition of FAM-labeled ZBA248 binding to recombinant N-terminal His6-tagged BRD4 bromodomain 2 (333 to 460 residues) (unknown origin) expressed in Escherichia coli Rosetta2 DE3 after 30 mins by fluorescence polarization assay
[6] = target: T4, Bromodomain-containing protein 2 (Homo sapiens, UniProt P25440); assay: Inhibition of FAM-labeled ZBA248 binding to recombinant N-terminal His6-tagged BRD2 bromodomain 1 (72 to 205 residues) (unknown origin) expressed in Escherichia coli Rosetta2 DE3 after 30 mins by fluorescence polarization assay
T4 sequence (P25440 whole entry, the tested form may be a part): as the sequence (P25440 whole entry, looked up) above

[7] = target: T5, Bromodomain-containing protein 3 (Homo sapiens, UniProt Q15059); assay: Inhibition of FAM-labeled ZBA248 binding to recombinant N-terminal His6-tagged BRD3 bromodomain 1 (24 to 144 residues) (unknown origin) expressed in Escherichia coli Rosetta2 DE3 after 30 mins by fluorescence polarization assay
T5 sequence (Q15059 whole entry, the tested form may be a part): as the sequence (Q15059 whole entry, looked up) above

[8] = target: T3, Bromodomain-containing protein 4; assay: Inhibition of FAM-labeled ZBA248 binding to recombinant N-terminal His6-tagged BRD4 bromodomain 1 (44 to 168 residues) (unknown origin) expressed in Escherichia coli Rosetta2 DE3 after 30 mins by fluorescence polarization assay
[9] = target: T5, Bromodomain-containing protein 3; assay: Inhibition of FAM-labeled ZBA248 binding to recombinant N-terminal His6-tagged BRD3 bromodomain 2 (306 to 417residues) (unknown origin) expressed in Escherichia coli Rosetta2 DE3 after 30 mins by fluorescence polarization assay
[10] = target: T4, Bromodomain-containing protein 2; assay: Inhibition of FAM-labeled ZBA248 binding to recombinant N-terminal His6-tagged BRD2 bromodomain 2 (349 to 460 residues) (unknown origin) expressed in Escherichia coli Rosetta2 DE3 after 30 mins by fluorescence polarization assay
[11] = target: T1, Protein cereblon/Bromodomain-containing protein 2/Cullin-4A (Homo sapiens); assay: Induction of cereblon/cullin 4A-mediated BRD2 degradation in human RS4:11 cells at 30 to 1000 nM after 3 hrs by Western blot method; type: cell-based; how it was run: as §1
[12] = target: T6, Protein cereblon/Bromodomain-containing protein 4/Cullin-4A (Homo sapiens) (UniProt O60885+Q96SW2+Q13619); assay: Induction of cereblon/cullin 4A-mediated BRD4 degradation in human RS4:11 cells at 30 to 1000 nM after 3 hrs by Western blot method; type: cell-based; how it was run: as §2
[13] = target: T2, Protein cereblon/Bromodomain-containing protein 3/Cullin-4A (Homo sapiens); assay: Induction of cereblon/cullin 4A-mediated BRD3 degradation in human RS4:11 cells at 30 to 1000 nM after 3 hrs by Western blot method; type: cell-based; how it was run: as §2
[14] = target: T2, Protein cereblon/Bromodomain-containing protein 3/Cullin-4A (Homo sapiens); assay: Induction of cereblon/cullin 4A-mediated BRD3 degradation in human RS4:11 cells at 30 to 300 nM after 3 hrs by Western blot method; type: cell-based; how it was run: as §2
[15] = target: T1, Protein cereblon/Bromodomain-containing protein 2/Cullin-4A (Homo sapiens); assay: Induction of cereblon/cullin 4A-mediated BRD2 degradation in human RS4:11 cells at 30 to 300 nM after 3 hrs by Western blot method; type: cell-based; how it was run: as §1
[16] = target: T6, Protein cereblon/Bromodomain-containing protein 4/Cullin-4A (Homo sapiens); assay: Induction of cereblon/cullin 4A-mediated BRD4 degradation in human RS4:11 cells at 30 to 300 nM after 3 hrs by Western blot method; type: cell-based; how it was run: as §2
[17] = target: T2, Protein cereblon/Bromodomain-containing protein 3/Cullin-4A (Homo sapiens); assay: Induction of cereblon/cullin 4A-mediated BRD3 degradation in human RS4:11 cells after 3 hrs by Western blot method; type: cell-based; how it was run: as §1
[18] = target: T6, Protein cereblon/Bromodomain-containing protein 4/Cullin-4A (Homo sapiens); assay: Induction of cereblon/cullin 4A-mediated BRD4 degradation in human RS4:11 cells after 3 hrs by Western blot method; type: cell-based; how it was run: as §2
[19] = target: T1, Protein cereblon/Bromodomain-containing protein 2/Cullin-4A (Homo sapiens); assay: Induction of cereblon/cullin 4A-mediated BRD2 degradation in human RS4:11 cells after 3 hrs by Western blot method; type: cell-based; how it was run: as §1

Activity [11]: inactive | Activity [12]: inactive | Activity [13]: inactive
SMILES: CCn1nc(C2CC2)cc1Nc1nc(C(=O)NCCCCCc2cccc3c2CN(C2CCC(=O)N(C)C2=O)C3=O)nc2[nH]c3cc(-c4c(C)noc4C)c(OC)cc3c12 (stereo not drawn)
IC50 [3]: 35.1 nM | IC50 [4]: 83.4 nM

Activity [14]: Active | Activity [15]: Active | Activity [16]: Active
SMILES: Cc1sc2c(c1C)C(c1ccc(Cl)cc1)=N[C@@H](CC(=O)NCCCCNC(=O)COc1cccc3c1C(=O)N(C1CCC(=O)NC1=O)C3=O)c1nnc(C)n1-2 (stereo partly drawn)
IC50 [4]: 657 nM

Activity [17]: Dose-dependent effect | Activity [18]: Dose-dependent effect | Activity [19]: Dose-dependent effect
SMILES: CCn1nc(C2CC2)cc1Nc1nc(C(=O)NCCCCCCc2cccc3c2CN(C2CCC(=O)NC2=O)C3=O)nc2[nH]c3cc(-c4c(C)noc4C)c(OC)cc3c12 (stereo not drawn)
IC50 [3]: 0.037 nM | IC50 [4]: 1 nM

The remaining lines, values behind:

SMILES: Cc1sc2c(c1C)C(c1ccc(Cl)cc1)=N[C@@H](CC(=O)Nc1ccc(OCCOCCOCCOCCNc3cccc4c3C(=O)N(C3CCC(=O)NC3=O)C4=O)cc1)c1nnc(C)n1-2 (stereo partly drawn)
Activity [1]: Active | Activity [2]: Active

SMILES: CCn1nc(C2CC2)cc1Nc1nc(C(=O)NCCCCCCNc2cccc3c2C(=O)N(C2CCC(=O)NC2=O)C3=O)nc2[nH]c3cc(-c4c(C)noc4C)c(OC)cc3c12 (stereo not drawn)
IC50 [3]: 0.63 nM | IC50 [4]: 3.7 nM

SMILES: CCn1nc(C2CC2)cc1Nc1nc(C(=O)NCCCCNc2cccc3c2C(=O)N(C2CCC(=O)NC2=O)C3=O)nc2[nH]c3cc(-c4c(C)noc4C)c(OC)cc3c12 (stereo not drawn)
IC50 [3]: 0.45 nM | IC50 [4]: 5 nM

SMILES: CNC(=O)c1ncc2c(n1)[nH]c1cc(-c3c(C)noc3C)c(OC)cc12
IC50 [5]: 630 nM | Ki [5]: 205 nM | IC50 [6]: 218 nM | Ki [6]: 101 nM | IC50 [7]: 294 nM | Ki [7]: 82.1 nM | IC50 [8]: 484 nM | Ki [8]: 152 nM | IC50 [9]: 189 nM | Ki [9]: 42.4 nM | IC50 [10]: 224 nM | Ki [10]: 57.3 nM

SMILES: CCn1nc(C2CC2)cc1Nc1nc(C(=O)NCCCCNC(=O)CNc2cccc3c2C(=O)N(C2CCC(=O)NC2=O)C3=O)nc2[nH]c3cc(-c4c(C)noc4C)c(OC)cc3c12 (stereo not drawn)
IC50 [3]: 2.5 nM | IC50 [4]: 19.9 nM

SMILES: CCn1nc(C2CC2)cc1Nc1nc(C(=O)NCCCCCCc2cccc3c2C(=O)N(C2CCC(=O)NC2=O)C3=O)nc2[nH]c3cc(-c4c(C)noc4C)c(OC)cc3c12 (stereo not drawn)
IC50 [3]: 0.17 nM | IC50 [4]: 2.5 nM

SMILES: CCn1nc(C2CC2)cc1Nc1nc(C(=O)NCCCCCc2cccc3c2C(=O)N(C2CCC(=O)NC2=O)C3=O)nc2[nH]c3cc(-c4c(C)noc4C)c(OC)cc3c12 (stereo not drawn)
IC50 [3]: 0.14 nM | IC50 [4]: 2.1 nM
